Experimental data of several laboratories.
Cell line: HepG2
Observed: cell growth or viability

Cc1ccc(NC(=O)NNC(=O)c2ccc(Nc3nccc(-c4cccnc4)n3)cc2)cc1  IC50 (MTT; 24 h): > 40 µM
C#Cc1cccc(Nc2ncnc3cc(OCCOC)c(OCCOC)cc23)c1  IC50 (MTT): 6.83 µM
COc1cc2ncnc(Nc3ccc(F)c(Cl)c3)c2cc1NC(=O)N/N=C/c1cccn1CCCN1CCCCC1  IC50 (MTT; 72 h): 0.31 µM
CC1=C(O)C(=O)C=C2C1=CC=C1[C@@]2(C)CC[C@@]2(C)[C@@H]3C[C@](C)(C(=O)OCCCBr)CC[C@]3(C)CC[C@]12C  IC50 (MTT; 48 h): 1.32 µM
COc1cc2ncnc(Nc3ccc(F)c(Cl)c3)c2cc1NC(=O)N/N=C/c1cccn1CCCN(C)C  IC50 (MTT; 72 h): 0.05 µM
O=c1c(O)c(-c2ccc(O)cc2)oc2cc(O)cc(O)c12  IC50 (WST-1; 48 h): 34.4 µM
Cc1ccc2nc(-c3ccc(N(C)C)cc3)[nH]c2c1  IC50 (MTT; 48 h): 35.1 µM
CC(C)C(=O)Nc1ccc([N+](=O)[O-])c(C(F)(F)F)c1  IC50 (CCK-8; 48 h): 2.54 µM
c1ccc2[nH]c(-c3ccncc3)nc2c1  IC50 (MTT; 48 h): 87.7 µM
Oc1c(I)cc(I)c2cccnc12  IC50 (MTT; 48 h): 80.1 µM
O=C(/C=C/c1ccc(O)c(O)c1)O[C@@H]1C[C@](O)(C(=O)O)C[C@@H](O)[C@H]1O  IC50 (WST-1; 48 h): 24.6 µM
c1cnc2c(c1)ccc1cccnc12  IC50 (MTT; 48 h): > 50 µM
Clc1ccc(Cn2c(-c3ccc(Cl)cc3)nc3ccccc32)cc1  IC50 (MTT): 10.1 µM
Nc1ccc(-c2csc(Nc3ccc4c(O)ncnc4c3)n2)cc1  IC50 (MTT): 15 µM
Cc1ccc2nc(-c3ccc([N+](=O)[O-])cc3)n(Cc3ccccc3)c2c1  IC50 (MTT): 6.74 µM
Oc1ncnc2cc(Nc3nc(-c4ccc(F)cc4)cs3)ccc12  IC50 (MTT): 7.92 µM
COC(=O)CN=c1scc(-c2ccccc2)n1-c1ccccc1OC  IC50 (MTT; 72 h): 22.7 µM
O=c1[nH]cc(F)c(=O)[nH]1  IC50 (MTT; 48 h): 32.8 µM
CC1=C(O)C(=O)C=C2C1=CC=C1[C@@]2(C)CC[C@@]2(C)[C@@H]3C[C@](C)(C(=O)OCCCOc4ccccc4)CC[C@]3(C)CC[C@]12C  IC50 (MTT; 48 h): 3.04 µM
CN1CCN(CCCn2cccc2/C=N/NC(=O)Nc2cc3c(Nc4ccc(F)c(Cl)c4)ncnc3cc2O[C@H]2CCOC2)CC1  IC50 (MTT; 72 h): 0.68 µM
CC1=CC(C)(C)N(Cc2ccccc2)c2ccc(O)cc21  IC50 (MTT; 72 h): 20 µM
Cc1ccc2nc(-c3ccc(Cl)cc3Cl)[nH]c2c1  IC50 (MTT; 48 h): 30.7 µM
CC1=C(O)C(=O)C=C2C1=CC=C1[C@@]2(C)CC[C@@]2(C)[C@@H]3C[C@](C)(C(=O)OCCCN4C(=O)C5C=CC=CC5C4=O)CC[C@]3(C)CC[C@]12C (stereo partly drawn)  IC50 (MTT; 48 h): 1.27 µM
Cc1cc(=O)oc2ccc(-c3cc(-c4ccc(Cl)cc4)nc(N)n3)c(O)c12  IC50 (MTT; 72 h): 18.1 µg/mL
CC(=O)O[C@H]1C(=O)[C@@]2(C)[C@H]([C@H](OC(=O)c3ccccc3)[C@]3(O)C[C@H](OC(=O)[C@H](O)[C@@H](NC(=O)c4ccccc4)c4ccccc4)C(C)=C1C3(C)C)[C@]1(OC(C)=O)CO[C@@H]1C[C@@H]2O  IC50: 2 µg/mL
Cc1ccc2c(Br)cc(Br)c(O)c2n1  IC50 (MTT; 48 h): > 150 µM
CN(C)CCn1cccc1/C=N/NC(=O)Nc1cc2c(Nc3ccc(F)c(Cl)c3)ncnc2cc1O[C@H]1CCOC1  IC50 (MTT; 72 h): 0.04 µM
CC1(C)CC[C@]2(C)CC[C@]3(C)C(=CC[C@@H]4[C@@]5(C)CC[C@H](O)C(C)(C)[C@@H]5CC[C@]43C)[C@@H]2C1  IC50 (WST-1; 48 h): 82.8 µM
COc1cc2ncnc(Nc3ccc(F)c(Cl)c3)c2cc1NC(=O)N/N=C/c1cccn1CCCN1CCCC1  IC50 (MTT; 72 h): 0.06 µM
COc1cc(-c2nc(OCc3cn(CC(=O)Nc4ccc(C)cc4)nn3)c3ccccc3n2)cc(OC)c1OC  IC50 (MTT; 72 h): 13.6 µM
CCCCc1ccc2[nH]c(NC(=O)OC)nc2c1  IC50 (CCK-8; 72 h): 0.044 µM
Oc1ncnc2cc(Nc3nc(-c4ccc(Cl)cc4)cs3)ccc12  IC50 (MTT): 9.36 µM
Cc1cc(C)n(-c2nc(Nc3ccc(Br)cc3)nc(N3CCOCC3)n2)n1  IC50 (MTT; 72 h): 3.01 µM
CC1=C(O)C(=O)C=C2C1=CC=C1[C@@]2(C)CC[C@@]2(C)[C@@H]3C[C@](C)(C(=O)OCCCCO)CC[C@]3(C)CC[C@]12C  IC50 (MTT; 48 h): 0.63 µM
CC(=O)O[C@H]1C(=O)[C@@]2(C)[C@H]([C@H](OC(=O)c3ccccc3)[C@]3(O)C[C@H](OC(=O)[C@H](O)[C@@H](NC(=O)c4ccccc4)c4ccccc4)C(C)=C1C3(C)C)[C@]1(OC(C)=O)CO[C@@H]1C[C@@H]2O  IC50 (MTT; 48 h): 4.75 µM
CCN(CC)C/C=N/NC(=O)Nc1cc2c(Nc3ccc(F)c(Cl)c3)ncnc2cc1O[C@H]1CCOC1  IC50 (MTT; 72 h): 2.38 µM
O=C(NCCc1ccccc1)NNC(=O)c1ccc(Nc2nccc(-c3cccnc3)n2)cc1  IC50 (MTT): 5.48 µM
COc1cccc(-c2nc3ccccc3n2Cc2ccccc2)c1  IC50 (MTT): 40.7 µM
CCCCNC(=O)NNC(=O)c1ccc(Nc2nccc(-c3ccccn3)n2)cc1  IC50 (MTT; 24 h): 15.7 µM
COc1cc2c(Nc3ccc(NC(=O)c4ccccc4)cc3)ncnc2cc1OCCCN1CCOCC1  IC50 (MTS; 72 h): 0.6 µM
COc1ccc(-c2nc3ccc(C)cc3[nH]2)cc1O  IC50 (MTT; 48 h): 59.8 µM
O=C(NNC(=O)c1ccc(Nc2nccc(-c3ccc(Cl)cc3)n2)cc1)NC1CCCCC1  IC50 (MTT; 24 h): 13.1 µM
COc1cccc2c1C(=O)c1c(O)c3c(c(O)c1C2=O)C[C@@](O)(C(=O)CO)C[C@@H]3O[C@H]1C[C@H](N)[C@H](O)[C@H](C)O1  IC50 (MTT; 48 h): 0.1 µM
O=C(NNC(=O)c1ccc(Nc2nccc(-c3ccccn3)n2)cc1)NC1CCCC1  IC50 (MTT): > 40 µM
COc1cc2ncnc(Nc3ccc(F)c(Cl)c3)c2cc1NC(=O)N/N=C/c1cccn1CCCN1CCOCC1  IC50 (MTT; 72 h): 0.12 µM
COc1cccc2c1C(=O)c1c(O)c3c(c(O)c1C2=O)C[C@@](O)(C(=O)CO)C[C@@H]3O[C@H]1C[C@H](N)[C@H](O)[C@H](C)O1  IC50 (SRB): 0.37 µM
Cc1cc(=O)oc2ccc(-c3cc(-c4cccc(Cl)c4)nc(N)n3)c(O)c12  IC50 (MTT; 72 h): > 128 µg/mL
O=C(N/N=C/c1cccn1CCCN1CCOCC1)Nc1cc2c(Nc3ccc(F)c(Cl)c3)ncnc2cc1O[C@H]1CCOC1  IC50 (MTT; 72 h): 1.89 µM
